Laboratory results taken from ChEMBL document CHEMBL2157922, “Synthesis and antifungal activity of diverse C-2 pyridinyl and pyridinylvinyl substituted quinolines” (2012).
In brackets after ≈: the same amount, converted by molar mass.

Tests used:
Candida albicans [1] = assay: Antifungal activity against Candida albicans CCC 129 after 48 hrs by broth microdilution technique; assay type: functional; settings: CCC 129, 48 h
Aspergillus niger = assay: Antifungal activity against Aspergillus niger ATCC 9029 after 48 hrs by broth microdilution technique; assay type: functional; settings: ATCC 9029, 48 h
Procedure, shortened: (§1)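 Moulds and dermatophytes were run by CLSI broth microdilution in MOPS-buffered RPMI-1640 at pH 7.0. Aspergillus was incubated at 30 °C and dermatophytes at 28–30 °C, in a moist, dark chamber. MIC100, the lowest concentration with no visible growth, was read visually at a time set by growth of the control fungus.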

Candida albicans [2] = assay: Antifungal activity against Candida albicans CCC 127 after 48 hrs by broth microdilution technique; assay type: functional; settings: CCC 127, 48 h
Candida albicans [3] = assay: Antifungal activity against Candida albicans CCC 125 after 48 hrs by broth microdilution technique; assay type: functional; settings: CCC 125, 48 h
Cryptococcus neoformans [4] = assay: Antifungal activity against Cryptococcus neoformans IM 983036 after 48 hrs by broth microdilution technique; assay type: functional; settings: IM 983036, 48 h
Procedure, shortened: (§2)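 C. neoformans was tested by 96-well RPMI-1640 microdilution, with DMSO-matched growth and sterility control wells. Plates were incubated 48 h at 30 °C in a moist, dark chamber and read at OD405. % inhibition = 100 − (CTW − SCW)/(GCW − SCW), in duplicate. For the clinical isolates, MIC80 and MIC50 are the lowest concentrations giving 80% and 50% inhibition.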

Cryptococcus neoformans [5] = assay: Antifungal activity against Cryptococcus neoformans IM 983040 after 48 hrs by broth microdilution technique; assay type: functional; settings: IM 983040, 48 h; procedure, shortened: as §2
Cryptococcus neoformans [6] = assay: Antifungal activity against Cryptococcus neoformans IM 042074 after 48 hrs by broth microdilution technique; assay type: functional; settings: IM 042074, 48 h; procedure, shortened: as §2
Candida albicans [7] = assay: Antifungal activity against Candida albicans CCC 130 after 48 hrs by broth microdilution technique; assay type: functional; settings: CCC 130, 48 h
Nannizzia gypsea = assay: Antifungal activity against Microsporum gypseum CCC 115 after 48 hrs by broth microdilution technique; assay type: functional; settings: CCC 115, 48 h; procedure, shortened: as §1
Cryptococcus neoformans [8] = assay: Antifungal activity against Cryptococcus neoformans IM 972724 after 48 hrs by broth microdilution technique; assay type: functional; settings: IM 972724, 48 h; procedure, shortened: as §2
Candida albicans [9] = assay: Antifungal activity against Candida albicans CCC 128 after 48 hrs by broth microdilution technique; assay type: functional; settings: CCC 128, 48 h
Candida albicans [10] = assay: Antifungal activity against Candida albicans ATCC 10231 after 48 hrs by broth microdilution technique; assay type: functional; settings: ATCC 10231, 48 h
Procedure, shortened: (§3)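 Yeasts were tested by CLSI broth microdilution in RPMI-1640 buffered to pH 7.0 with MOPS, with compound from 250 down to 0.98 in DMSO stocks. Trays were held at 30 °C in a moist, dark chamber. MIC100, the lowest concentration giving total visual inhibition against the growth control, was read by eye at 48 h.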

Trichophyton rubrum = assay: Antifungal activity against Trichophyton rubrum CCC 113 after 48 hrs by broth microdilution technique; assay type: functional; settings: CCC 113, 48 h
Cryptococcus neoformans [11] = assay: Antifungal activity against Cryptococcus neoformans IM 972751 after 48 hrs by broth microdilution technique; assay type: functional; settings: IM 972751, 48 h; procedure, shortened: as §2
Aspergillus flavus = assay: Antifungal activity against Aspergillus flavus ATCC 9170 after 48 hrs by broth microdilution technique; assay type: functional; settings: ATCC 9170, 48 h; procedure, shortened: as §1
Cryptococcus neoformans [12] = assay: Antifungal activity against Cryptococcus neoformans ATCC 32264 after 48 hrs by broth microdilution technique; assay type: functional; settings: ATCC 32264, 48 h; procedure, shortened: as §3
Candida tropicalis = assay: Antifungal activity against Candida tropicalis CCC 131 after 48 hrs by broth microdilution technique; assay type: functional; settings: CCC 131, 48 h
Pichia kudriavzevii = assay: Antifungal activity against Candida krusei CCC 117 after 48 hrs by broth microdilution technique; assay type: functional; settings: CCC 117, 48 h
Nakaseomyces glabratus = assay: Antifungal activity against Candida glabrata CCC 115 after 48 hrs by broth microdilution technique; assay type: functional; settings: CCC 115, 48 h
Candida parapsilosis = assay: Antifungal activity against Candida parapsilosis CCC 124 after 48 hrs by broth microdilution technique; assay type: functional; settings: Lodderomyces parapsilosis, CCC 124, 48 h
Aspergillus fumigatus = assay: Antifungal activity against Aspergillus fumigatus ATCC 26934 after 48 hrs by broth microdilution technique; assay type: functional; settings: ATCC 26934, 48 h; procedure, shortened: as §1
Saccharomyces cerevisiae = assay: Antifungal activity against Saccharomyces cerevisiae ATCC 9763 after 48 hrs by broth microdilution technique; assay type: functional; settings: ATCC 9763, 48 h; procedure, shortened: as §3
[13] = test system: Trichophyton mentagrophytes; assay: Antifungal activity against Trichophyton mentagrophytes ATCC 9972 after 48 hrs by broth microdilution technique; assay type: functional; settings: ATCC 9972, 48 h; procedure, shortened: as §1
Candida albicans [14] = assay: Antifungal activity against Candida albicans CCC 126 after 48 hrs by broth microdilution technique; assay type: functional; settings: CCC 126, 48 h
Cryptococcus neoformans [15] = assay: Antifungal activity against Cryptococcus neoformans IM 00319 after 48 hrs by broth microdilution technique; assay type: functional; settings: IM 00319, 48 h; procedure, shortened: as §2
Cryptococcus neoformans [16] = assay: Antifungal activity against Cryptococcus neoformans ATCC 32264 at 31.2 ug/ml after 48 hrs; assay type: functional; settings: ATCC 32264, 48 h; procedure, shortened: as §2
Candida albicans [17] = assay: Antifungal activity against Candida albicans CCC 130 after 24 hrs by broth microdilution technique; settings: CCC 130, 24 h

SMILES: C[C@@H]1[C@H](O)[C@@H](C)/C=C/C=C/C=C/C=C/C=C/C=C/C=C/[C@H](O[C@@H]2O[C@H](C)[C@@H](O)[C@H](N)[C@@H]2O)C[C@@H]2O[C@](O)(C[C@@H](O)C[C@@H](O)[C@H](O)CC[C@@H](O)C[C@@H](O)CC(=O)O[C@H]1C)C[C@H](O)[C@H]2C(=O)O [AMPHOTERICIN B]
- MIC80 (Candida albicans [1]): 0.78 µg/mL (≈ 0.844 µM)
- MIC (Aspergillus niger): 0.49 µg/mL (≈ 0.53 µM)
- MIC80 (Candida albicans [2]): 0.78 µg/mL (≈ 0.844 µM)
- MIC80 (Candida albicans [3]): 0.78 µg/mL (≈ 0.844 µM)
- MIC80 (Cryptococcus neoformans [4]): 0.13 µg/mL (≈ 0.141 µM)
- MIC80 (Cryptococcus neoformans [5]): 0.13 µg/mL (≈ 0.141 µM)
- MIC80 (Cryptococcus neoformans [6]): 0.25 µg/mL (≈ 0.271 µM)
- MIC80 (Candida albicans [7]): 0.5 µg/mL (≈ 0.541 µM)
- MIC (Nannizzia gypsea): 0.12 µg/mL (≈ 0.13 µM)
- MIC80 (Cryptococcus neoformans [8]): 0.06 µg/mL (≈ 0.0649 µM)
- MIC80 (Candida albicans [9]): 1.56 µg/mL (≈ 1.69 µM)
- MIC (Candida albicans [10]): 0.98 µg/mL (≈ 1.06 µM)
- MIC80 (Candida albicans [10]): 1 µg/mL (≈ 1.08 µM)
- MIC (Trichophyton rubrum): 0.06 µg/mL (≈ 0.0649 µM)
- MIC80 (Cryptococcus neoformans [11]): 0.25 µg/mL (≈ 0.271 µM)
- MIC (Aspergillus flavus): 0.49 µg/mL (≈ 0.53 µM)
- MIC (Cryptococcus neoformans [12]): 0.25 µg/mL (≈ 0.271 µM)
- MIC80 (Cryptococcus neoformans [12]): 0.25 µg/mL (≈ 0.271 µM)
- MIC80 (Candida tropicalis): 0.5 µg/mL (≈ 0.541 µM)
- MIC80 (Pichia kudriavzevii): 0.39 µg/mL (≈ 0.422 µM)
- MIC80 (Nakaseomyces glabratus): 0.39 µg/mL (≈ 0.422 µM)
- MIC80 (Candida parapsilosis): 0.78 µg/mL (≈ 0.844 µM)
- MIC (Aspergillus fumigatus): 0.49 µg/mL (≈ 0.53 µM)
- MIC (Saccharomyces cerevisiae): 0.49 µg/mL (≈ 0.53 µM)
- MIC [13]: 0.06 µg/mL (≈ 0.0649 µM)
- MIC80 (Candida albicans [14]): 1.56 µg/mL (≈ 1.69 µM)
- MIC80 (Cryptococcus neoformans [15]): 0.25 µg/mL (≈ 0.271 µM)

SMILES: Cc1ccc2nc(-c3ccncc3)ccc2c1
- MIC50 (Candida albicans [1]): 62.5 µg/mL (≈ 284 µM)
- MIC80 (Candida albicans [1]): 125 µg/mL (≈ 567 µM)
- MFC (Aspergillus niger): 250 µg/mL (≈ 1130 µM)
- MIC (Aspergillus niger): 125 µg/mL (≈ 567 µM)
- MIC50 (Candida albicans [2]): 31.2 µg/mL (≈ 142 µM)
- MIC80 (Candida albicans [2]): 125 µg/mL (≈ 567 µM)
- MIC50 (Candida albicans [3]): 31.2 µg/mL (≈ 142 µM)
- MIC80 (Candida albicans [3]): 125 µg/mL (≈ 567 µM)
- MIC50 (Cryptococcus neoformans [4]): 31.2 µg/mL (≈ 142 µM)
- MIC80 (Cryptococcus neoformans [4]): 62.5 µg/mL (≈ 284 µM)
- MIC50 (Cryptococcus neoformans [5]): 7.8 µg/mL (≈ 35.4 µM)
- MIC80 (Cryptococcus neoformans [5]): 31.2 µg/mL (≈ 142 µM)
- MIC50 (Cryptococcus neoformans [6]): 15.6 µg/mL (≈ 70.8 µM)
- MIC80 (Cryptococcus neoformans [6]): 31.2 µg/mL (≈ 142 µM)
- MIC80 (Candida albicans [7]): 125 µg/mL (≈ 567 µM)
- MFC (Nannizzia gypsea): 62 µg/mL (≈ 281 µM)
- MIC (Nannizzia gypsea): 62 µg/mL (≈ 281 µM)
- MIC50 (Cryptococcus neoformans [8]): 15.6 µg/mL (≈ 70.8 µM)
- MIC80 (Cryptococcus neoformans [8]): 31.2 µg/mL (≈ 142 µM)
- MIC50 (Candida albicans [9]): 31.2 µg/mL (≈ 142 µM)
- MIC80 (Candida albicans [9]): 125 µg/mL (≈ 567 µM)
- MFC (Candida albicans [10]): 250 µg/mL (≈ 1130 µM)
- MIC (Candida albicans [10]): 125 µg/mL (≈ 567 µM)
- MIC50 (Candida albicans [10]): 15.6 µg/mL (≈ 70.8 µM)
- MIC80 (Candida albicans [10]): 31.2 µg/mL (≈ 142 µM)
- MFC (Trichophyton rubrum): 62 µg/mL (≈ 281 µM)
- MIC (Trichophyton rubrum): 62 µg/mL (≈ 281 µM)
- MIC50 (Cryptococcus neoformans [11]): 7.8 µg/mL (≈ 35.4 µM)
- MIC80 (Cryptococcus neoformans [11]): 31.2 µg/mL (≈ 142 µM)
- MFC (Aspergillus flavus): 125 µg/mL (≈ 567 µM)
- MIC (Aspergillus flavus): 62 µg/mL (≈ 281 µM)
- MFC (Cryptococcus neoformans [12]): 125 µg/mL (≈ 567 µM)
- MIC (Cryptococcus neoformans [12]): 62 µg/mL (≈ 281 µM)
- MIC50 (Cryptococcus neoformans [12]): 7.8 µg/mL (≈ 35.4 µM)
- MIC80 (Cryptococcus neoformans [12]): 31.2 µg/mL (≈ 142 µM)
- MIC50 (Candida tropicalis): 15.6 µg/mL (≈ 70.8 µM)
- MIC80 (Candida tropicalis): 125 µg/mL (≈ 567 µM)
- MIC50 (Pichia kudriavzevii): 31.2 µg/mL (≈ 142 µM)
- MIC80 (Pichia kudriavzevii): 62.5 µg/mL (≈ 284 µM)
- inhibition at 31.2 µg/mL (Cryptococcus neoformans [16]): 80%
- MIC50 (Candida albicans [17]): 62.5 µg/mL (≈ 284 µM)
- MIC50 (Nakaseomyces glabratus): 7.8 µg/mL (≈ 35.4 µM)
- MIC80 (Nakaseomyces glabratus): 15.6 µg/mL (≈ 70.8 µM)
- MIC50 (Candida parapsilosis): 7.8 µg/mL (≈ 35.4 µM)
- MIC80 (Candida parapsilosis): 31.2 µg/mL (≈ 142 µM)
- MFC (Aspergillus fumigatus): 125 µg/mL (≈ 567 µM)
- MIC (Aspergillus fumigatus): 62 µg/mL (≈ 281 µM)
- MFC (Saccharomyces cerevisiae): 125 µg/mL (≈ 567 µM)
- MIC (Saccharomyces cerevisiae): 62 µg/mL (≈ 281 µM)
- MFC [13]: 62 µg/mL (≈ 281 µM)
- MIC [13]: 62 µg/mL (≈ 281 µM)
- MIC50 (Candida albicans [14]): 31.2 µg/mL (≈ 142 µM)
- MIC80 (Candida albicans [14]): 62.5 µg/mL (≈ 284 µM)
- MIC50 (Cryptococcus neoformans [15]): 15.6 µg/mL (≈ 70.8 µM)
- MIC80 (Cryptococcus neoformans [15]): 31.2 µg/mL (≈ 142 µM)

SMILES: Clc1cccc2ccc(-c3ccncc3)nc12
- MIC (Aspergillus niger): > 250 µg/mL
- MFC (Nannizzia gypsea): 62 µg/mL (≈ 258 µM)
- MIC (Nannizzia gypsea): 31 µg/mL (≈ 129 µM)
- MIC (Candida albicans [10]): > 250 µg/mL
- MFC (Trichophyton rubrum): 62 µg/mL (≈ 258 µM)
- MIC (Trichophyton rubrum): 31 µg/mL (≈ 129 µM)
- MIC (Aspergillus flavus): > 250 µg/mL
- MFC (Cryptococcus neoformans [12]): 250 µg/mL (≈ 1040 µM)
- MIC (Cryptococcus neoformans [12]): 125 µg/mL (≈ 519 µM)
- MIC (Aspergillus fumigatus): > 250 µg/mL
- MIC (Saccharomyces cerevisiae): > 250 µg/mL
- MFC [13]: 125 µg/mL (≈ 519 µM)
- MIC [13]: 62 µg/mL (≈ 258 µM)
